Dynein cargo inh = inhibitors of GR-EGFP nuclear translocation, primary screen, dynein cargo transport inhibitor project, imaging, high-content, 3617.4 mouse cells | AID 1381, 2008 | z-score, hits read low | actives 0.47% (n = 220,000) | test concentration mostly 20 µM; stimulated with dexamethasone, 1 µM; hits give low values;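 active means plate z-score of nuclear minus cytoplasmic receptor signal below a set negative limit, without overly bright fluorescence or cell loss, cut at about -3.5 in these data, passing the limit was not always enough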;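 further: z-score of nuclear minus cytoplasmic ring GR-EGFP intensity difference per well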
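Schedule: 48 h induction, then 1 h compound, then 30 min agonist, 37 °C. Buffer or medium: tetracycline-free induction medium containing charcoal-stripped FBS. Reagent: 1.0 µM final dexamethasone stimulus. Evaluation: nuclear versus cytoplasmic GR-EGFP signal, averaged per well. Signal: high-content fluorescence imaging after fixation.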
MEKK2 WT-MEK5 = modulators of MEK5 binding to wildtype MEKK2, primary screen, biochemical, multiplex bead flow cytometry, Alexa488-MEK5; Alexa488-MEK5 binding to MEKK2 WT; actives lie on both sides; binding response (% of control), % at 10 µM; actives 1.1% (n = 290,000); AID 1531, 2009; in the data active means binding response below about 67% or above about 130%
Beta2AR agonist = beta2AR agonists driving receptor internalization, primary screen, cell-based, FAP fluorogen, flow cytometry; Beta-2 adrenergic receptor (Homo sapiens), P07550; Am2.2-beta2AR cells; response, % (test concentration not listed); actives 0.43% (n = 340,000);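 active means response above a set limit, near 3 SD of response in nonfluorescent compounds, cut at about 42% in these data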
Target sequence (P07550 whole entry, looked up): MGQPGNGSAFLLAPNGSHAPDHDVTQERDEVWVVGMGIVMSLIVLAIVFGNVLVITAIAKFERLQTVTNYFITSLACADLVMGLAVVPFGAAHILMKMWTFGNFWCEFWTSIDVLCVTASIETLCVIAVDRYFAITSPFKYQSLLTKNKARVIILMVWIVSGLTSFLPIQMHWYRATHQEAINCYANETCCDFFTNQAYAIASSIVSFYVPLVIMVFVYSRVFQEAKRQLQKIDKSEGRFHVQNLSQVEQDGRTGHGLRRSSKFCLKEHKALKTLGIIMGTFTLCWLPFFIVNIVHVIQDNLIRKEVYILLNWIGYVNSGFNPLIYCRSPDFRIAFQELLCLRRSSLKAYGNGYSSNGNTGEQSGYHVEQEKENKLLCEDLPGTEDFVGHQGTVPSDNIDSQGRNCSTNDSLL
MEKK2mut PB1 HTS = MEK5 binding signal on mutant MEKK2 PB1, primary screen, biochemical, multiplex bead flow cytometry, Alexa488-MEK5 | Alexa488-MEK5 binding to MEKK2 mutant | percent response, % at 10 µM | actives 0.35% (n = 290,000) | AID 1530, 2009; in the data active means percent response above about 24%, passing the limit was not always enough
MEKK3 PB1 HTS = modulators of MEKK3-MEK5 PB1 binding, primary screen, biochemical, wildtype MEKK3, multiplex bead flow cytometry, Alexa488-MEK5; bead-based flow cytometry, Alexa488-MEK5 binding to MEKK3; actives lie on both sides; 0 = blocked by unlabeled MEK5, 100 = vehicle; binding response (% of control), % at 10 µM; actives 1.4% (n = 290,000);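 active means binding response more than 3 SD above or below the average of its plate-row segment, actives on both sides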;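 further: Alexa488 bead fluorescence after subtracting the streptavidin-only scavenger bead signal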
ATG4B inhibitor = ATG4B protease inhibitors, primary screen, biochemical, fluorescence, uHTS. actives 0.51% (n = 340,000). inhibition, % at 8.33 µM. ATG4B cleavage of LC3-PLA2, NBD-HPC fluorescence, 1 h. AID 504462, 2011; in the data active means inhibition above about 40%
MEKK2wt confirm = modulators of MEK5 binding to wildtype MEKK2, confirmation, biochemical, single concentration, multiplex bead flow cytometry; AID 1892, 2009; binding response (% of control), % at 10 µM; Alexa488-MEK5 binding to MEKK2 WT; actives lie on both sides; actives 2.4% (n = 5,900); shares compounds with MEKK3 PB1 HTS; in the data active means binding response below about 16% or above about 210%; inactive means in between
MEKK2mut confirm = mutant MEKK2 PB1-MEK5 binding signal retest – biochemical, single concentration, multiplex bead flow cytometry, confirmation. shares compounds with MEKK3 PB1 HTS. Alexa488-MEK5 binding to MEKK2 mutant. percent response, % at 10 µM. actives 2% (n = 5,900). AID 1893, 2009; in the data active means percent response mostly above about 71%, no sharp cut-off; inactive means mostly below about 38%;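 further: higher means compound restores mutant binding toward wildtype level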
MEKK3-MEK5 inh = MEKK3 wild-type PB1 binding to MEK5, inhibitors, confirmation, biochemical, bead multiplex flow cytometry, single concentration, wildtype; shares compounds with MEKK3 PB1 HTS; Alexa488-MEK5 binding to MEKK3; hits give low values; binding response (% of control), % at 10 µM; actives 1.8% (n = 5,900); AID 1894, 2009;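 active means binding response below 72% of control, or above a set upper limit, though filed actives all read lower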;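 further: 100% = DMSO only wells and 0% = binding blocked by excess unlabeled MEK5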
Active calls of the source: *; i = inactive; nt = not tested or not shown; [ ] = dose if it differs, or a comment. The list is not random: actives were taken first. Their share in the collection is about 2.9%.

SMILES | Dynein cargo inh | MEKK2 WT-MEK5 | Beta2AR agonist | MEKK2mut PB1 HTS | MEKK3 PB1 HTS | ATG4B inhibitor | MEKK2wt confirm | MEKK2mut confirm | MEKK3-MEK5 inh
CC(C)(C)c1ccc(NC(=O)Nc2ccc(F)cc2)cc1 | -0.35 | 128 | 7 | 2 | 130* | 6 | 109 | 7 | 106
O=C(Nc1cc(-c2ccccc2)[nH]n1)c1ccccc1F | 0.24 | 38*[inhibitor] | -1 | -48 | 35*[inhibitor] | 1 | 104 | 5 | 102
CC(Sc1ccc(Cl)cc1)C(=O)NNC(=O)c1csc(N2CCOCC2)n1 (stereo unspecified) | nt | 101 | -2 | 3 | 100 | -7 | nt | nt | nt
Cc1cc(Nc2ccc(C)c(Cl)c2)nc(N2CCOCC2)n1 | -0.55 | 123 | 16 | 26 | 130* | 2 | 106 | -3 | 102
CNCC(=O)Nc1c(C)n[nH]c1C | -0.7 | 108 | 1 | 1 | 148* | 5 | 113 | 11 | 106
Cc1ccc(NS(=O)(=O)c2c(C)[nH]c(C)c2C(=O)N2CCCCC2)cc1Cl | nt | 101 | 1 | 3 | 100 | -1 | nt | nt | nt
CCN(CC)S(=O)(=O)c1ccc(/C=C/C(=O)Nc2ccc(N3CCOCC3)cc2)cc1 | 0.14 | 99 | 2 | -1 | 100 | 3 | nt | nt | nt
COc1ccc(/C=N/NC(=O)c2ccc3c(c2)OCCO3)cc1[N+](=O)[O-] | 0.55 | 88 | 9 | -4 | 95 | -2 | nt | nt | nt
CCCCC(=O)N(c1ccc(C(=O)O)cc1)c1nc(-c2ccc(Cl)cc2)c(CC)s1 | -0.045 | 3.0*[inhibitor] | 2 | -60 | 3.0*[inhibitor] | 1 | 93 | -7 | 104
CC(=O)NCCc1ccc(C(=O)COC(=O)c2cc(C)oc2C)cc1 | nt | nt | 2 | nt | nt | -9 | nt | nt | nt
COC(=O)CN1C(=O)N/C(=C/c2ccccc2OC)C1=O | -0.11 | 116 | 4 | 1 | 131* | -5 | 104 | 0 | 108
Cc1ccc(S(C)(=O)=O)cc1C(=O)OCC(=O)N(Cc1ccccc1)Cc1ccccc1 | nt | nt | 1 | nt | nt | 2 | nt | nt | nt
COc1cc2c(cc1NC(=S)NC(=O)c1c(OC)cccc1OC)oc1ccccc12 | 0.9 | 102 | 0 | 0 | 129* | 11 | 85 | -11 | 96
Cc1ccccc1-n1c(C)nnc1SCC(=O)NNC(=O)c1ccccc1 | -0.039 | 104 | 5 | 0 | 148* | -2 | 93 | 1 | 95
COCCCNC(=O)CN(Cc1ccccc1)S(=O)(=O)c1ccccc1 | nt | 108 | 1 | 27* | 103 | -4 | 104 | 2 | 102
COc1ccc(C(=O)/C=C/c2ccc(OC)c(O)c2)c(F)c1 | 0.034 | 99 | 18 | 9 | 98 | -1 | nt | nt | nt
O=c1oc2ccc3ccccc3c2c2c1SC(C(F)(F)F)C2 (stereo unspecified) | -0.18 | 115 | 10 | 8 | 124* | 3 | 94 | -7 | 99
CN(C)CCCN(C(=O)COc1ccc(Cl)cc1)c1nc2cc3c(cc2s1)OCO3 | nt | 179* | 7 | 35* | 107 | 8 | 176 | 41 | 109
Cc1onc(-c2c(F)cccc2Cl)c1C(=O)NCc1ccc2c(c1)OCO2 | nt | 107 | -6 | 7 | 104 | -10 | nt | nt | nt
CCCOc1cccc(C(=O)NC(=S)Nc2ccc(N3CCN(C)CC3)cc2)c1 | 1.9 | 152* | 19 | 46 | 103 | -4 | 147 | 12 | 106
COCCn1nnnc1C(c1ccccc1)N1CCN(C(=O)c2ccco2)CC1 (stereo unspecified) | nt | 98 | 1 | 0 | 102 | 9 | nt | nt | nt
Cc1ccc(C2=NN(S(=O)(=O)c3ccccc3)C(c3ccccc3O)C2)cc1 (stereo unspecified) | -0.24 | nt | -9 | 161* | 14*[inhibitor] | 26 | 88 | -7 | 88
Cc1cc(Cl)ccc1OCC(=O)N/N=C/c1ccncc1 | nt | 99 | -11 | 0 | 100 | -6 | nt | nt | nt
COc1ccc(NC(=O)C2CCC(CNS(=O)(=O)c3cccs3)CC2)cc1 (stereo unspecified) | -0.58 | 7.0*[inhibitor] | -3 | -45 | 5.0*[inhibitor] | 0 | 101 | -3 | 99
CCC(C(=O)NC1CCCC1)N(C(=O)Cn1nnc(-c2ccc(C)o2)n1)c1cccc(OC)c1 (stereo unspecified) | nt | 97 | -2 | 0 | 98 | 6 | nt | nt | nt
SMILES | Dynein cargo inh | MEKK2 WT-MEK5 | Beta2AR agonist | MEKK2mut PB1 HTS | MEKK3 PB1 HTS | ATG4B inhibitor | MEKK2wt confirm | MEKK2mut confirm | MEKK3-MEK5 inh
Cc1c(Cl)cccc1NC(=S)/C(=C(\[O-])c1ccc(Cl)s1)[n+]1ccccc1 | -0.18 | 87 | 4 | -2 | 88 | 37 | nt | nt | nt
CCN1/C(=C/c2ccc3cc(C)ccc3[n+]2C)Sc2ccc3sccc3c21 | 7.8 | nt | i | nt | 0.0*[inhibitor] | 5 | 7.0*[inhibitor] | -33 | 31*
Clc1ccc(C[n+]2cc(-c3ccccc3)n3c2CCC3)cc1Cl | 0.012 | 105 | -4 | -1 | 95 | 3 | nt | nt | nt
COc1ccc(C)cc1Nc1n[n+](-c2ccccc2)c(-c2ccc(SC)cc2)s1 | nt | 128 | 0 | 29* | 105 | 1 | 121 | 9 | 101
O=C(CC(=O)N/N=C/c1ccc(F)cc1)N/N=C/c1ccc(F)cc1 | 0.075 | 101 | 1 | 0 | 101 | -1 | nt | nt | nt
O=C(/C=C/c1ccco1)NC(=S)Nc1ccc(N2CCCC2)cc1 | 0.04 | 103 | 44* | 0 | 142* | 0 | 92 | -9 | 96
Cc1ccc(-c2nsc(SCC(=O)NCc3ccc4c(c3)OCO4)n2)cc1 | 0.091 | 100 | -3 | -2 | 95 | -9 | nt | nt | nt
